Results on two compounds are retold here after ChEMBL document CHEMBL1125724, “Potential anti-AIDS agents. Synthesis and antiviral activity of naphthalenesulfonic acid derivatives against HIV-1 and HIV-2” (1991).

The target in assay [1] is Human immunodeficiency virus type 1 protease (Human immunodeficiency virus 1) (UniProt Q72874). The assay is described as follows: Compound tested for % inhibition of giant cell formation at a concentration of 101 uM. The gist of the method:
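MOLT-4 cells were co-cultured 24 h with an equal number of HUT-78/HTLV-III_B cells in the presence of compound. Giant (syncytial) cells were counted microscopically and inhibition of giant cell formation was scored.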

The subject of assay [2] is MT4. The assay is described as follows: Compound was evaluated for inhibitory effect against MT-4 cells of HIV-2 at a concentration of 4(4) ug/mL (uM). The format is functional, Homo sapiens. The procedure, abridged:
(§1)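 HIV-2 (ROD strain) infected MT-4 cells at multiplicity of infection 0.02, incubated with a range of compound concentrations for 4 days. Viable cells counted by MTT method. Per-concentration inhibition of virus-induced cytopathogenicity; values are means of two separate experiments.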

The subject of assay [3] is MT4. The assay is described as follows: Cell viability at a concentration of 0.8(0.8) ug/mL (uM). The format is functional, Homo sapiens.
Assay [4] has as its system MT4. The assay is described as follows: Cell viability at a concentration of 100(1.1) ug/mL (uM). The format is functional, Homo sapiens.
In assay [5] the target is Human immunodeficiency virus type 1 reverse transcriptase (Human immunodeficiency virus 1) (UniProt Q72547). The assay is described as follows: Compound tested for % inhibition of cell-free HIV-1 Reverse Transcriptase at a concentration of 20.2 uM. The procedure, abridged: (§2)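 HIV-1 RT came from disrupted, partially purified, concentrated virions. Reaction ran 30 min at 37 °C in 50 mM Tris-HCl pH 8.4 with 2 mM DTT, 100 mM KCl, 10 mM MgCl2, 0.1% Triton X-100, [methyl-3H]dTTP (1 µCi, 30 Ci/mmol), poly(rA)·oligo(dT) template and compound. It was stopped with 5% TCA, and precipitate was filter-collected and scintillation-counted. Variation was at most 10%.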

Assay [6] deals with MT4. The experiment in a line: Compound was evaluated for inhibitory effect against MT-4 cells of HIV-2 at a concentration of 0.8(0.8) ug/mL (uM). The format is functional, Homo sapiens. The gist of the method: as §1
Assay [7] deals with MT4. The assay is described as follows: Compound was evaluated for inhibitory effect against MT-4 cells of HIV-1 at a concentration of 100(101) ug/mL (uM). The format is functional, Homo sapiens. The gist of the method: (§3)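 HIV-1 (HTLV-III_B) infected MT-4 cells at multiplicity of infection 0.02, incubated with a range of compound concentrations for 4 days. Viable cells counted by MTT method. Per-concentration inhibition of virus-induced cytopathogenicity; values are means of two separate experiments.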

Assay [8] has as its system MT4. The experiment in a line: Compound tested for its inhibition of HIV-2 induced cytopathogenicity in MT-4 cells. The format is functional. The settings on record: Homo sapiens, read-out: ED50 (the source's name). The procedure, abridged: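 MT-4 cells infected with HIV-2 (ROD) at MOI 0.02 and incubated 4 days with a range of compound concentrations. Viable cells were counted by MTT. ED50 is the dose giving 50% inhibition of virus-induced cytopathogenicity, given as the mean of two separate experiments.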

Assay [9] relates to MT4. The assay is described as follows: Compound was evaluated for inhibitory effect against MT-4 cells of HIV-2 at a concentration of 100(101) ug/mL (uM). The format is functional, Homo sapiens. The gist of the method: as §1
Assay [10] has as its system MT4. The assay is described as follows: Compound was evaluated for inhibitory effect against MT-4 cells of HIV-1 at a concentration of 20(20.2) ug/mL (uM). The format is functional, Homo sapiens. The gist of the method:
as §3

Assay [11] deals with MT4. The assay is described as follows: Cell viability at a concentration of 20(20.2) ug/mL (uM). The format is functional, Homo sapiens.
In assay [12] the target is Human immunodeficiency virus type 1 reverse transcriptase (Human immunodeficiency virus 1) (UniProt Q72547). The experiment in a line: Compound tested for % inhibition of cell-free HIV-1 Reverse Transcriptase at a concentration of 4 uM. The gist of the method:
as §2

Assay [13] deals with MT4. The experiment in a line: Compound was evaluated for inhibitory effect against MT-4 cells of HIV-1 at a concentration of 0.8(0.8) ug/mL (uM). The format is functional, Homo sapiens. The gist of the method:
as §3

Assay [14] concerns MT4. The assay is described as follows: Compound was evaluated for inhibitory effect against MT-4 cells of HIV-1 at a concentration of 4(4) ug/mL (uM). The format is functional, Homo sapiens. The procedure, abridged:
as §3

The subject of assay [15] is MT4. The assay is described as follows: Compound tested for its inhibition of HIV-1 induced cytopathogenicity in MT-4 cells. The format is functional. The conditions noted are these: Homo sapiens, read-out: ED50 (the source's name). The procedure, abridged:
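MT-4 cells infected with HIV-1 (HTLV-III_B) at MOI 0.02 and incubated 4 days with a range of compound concentrations. Viable cells were counted by MTT. ED50 is the 50% antiviral dose from inhibition of virus-induced cytopathogenicity, given as the mean of two separate experiments.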
Background: Cytopathic effects are the visible damage that an infection or toxin causes in cultured cells.

Assay [16] addresses Human immunodeficiency virus type 1 reverse transcriptase (Human immunodeficiency virus 1) (UniProt Q72547). The experiment in a line: Inhibitory dose at a concentration 505 uM cell-free HIV-1 Reverse Transcriptase. The procedure, abridged:
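HIV-1 RT from disrupted, partially purified and concentrated virions. 37 °C for 30 min in 50 mM Tris-HCl pH 8.4, 2 mM DTT, 100 mM KCl, 10 mM MgCl₂, 0.1% Triton X-100, 1 µCi [methyl-³H]dTTP, 0.01 unit poly(rA)·oligo(dT). Stopped with 5% TCA; precipitate collected on glass-fiber filters and counted by scintillation. Means of two experiments; variation ≤10%.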

Assay [17] relates to MT4. The assay is described as follows: Cell viability at a concentration of 4(4) ug/mL (uM). The format is functional, Homo sapiens.
Assay [18] addresses Human immunodeficiency virus type 1 reverse transcriptase (Human immunodeficiency virus 1) (UniProt Q72547). The assay is described as follows: Compound tested for % inhibition of cell-free HIV-1 Reverse Transcriptase at a concentration of 505 uM. The gist of the method: as §2
Assay [19] deals with MT4. The experiment in a line: Compound was evaluated for inhibitory effect against MT-4 cells of HIV-2 at a concentration of 20(20.2) ug/mL (uM). The format is functional, Homo sapiens. The procedure, abridged: as §1
The test system of assay [20] is MT4. The experiment in a line: Compound tested for its ability to reduce viability of mock-infected MT-4 cells. The format is functional. The conditions noted are these: Homo sapiens, read-out: CD50 (the source's name). The procedure, abridged:
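Mock-infected MT-4 cells were incubated 4 days with a range of compound concentrations, and viability was read by MTT. CD50 is the 50% cytotoxic dose from reduced viability, given as the mean of two separate experiments.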

Assay [21] has as its system MT4. The assay is described as follows: Compound was evaluated for inhibitory effect against MT-4 cells of HIV-2 at a concentration of 100(167) ug/mL (uM). The format is functional, Homo sapiens. The procedure, abridged:
as §1

Assay [22] deals with Human immunodeficiency virus type 1 reverse transcriptase (Human immunodeficiency virus 1) (UniProt Q72547). The settings on record: 6.7 uM.
The test system of assay [23] is MT4. The assay is described as follows: Compound was evaluated for inhibitory effect against MT-4 cells of HIV-2 at a concentration of 4(6.7) ug/mL (uM). The format is functional, Homo sapiens. The gist of the method:
as §1

The test system of assay [24] is MT4. The experiment in a line: Cell viability at a concentration of 100(167) ug/mL (uM). The format is functional, Homo sapiens.
Assay [25] concerns MT4. The experiment in a line: Cell viability at a concentration of 0.8(1.3) ug/mL (uM). The format is functional, Homo sapiens.
The test system of assay [26] is MT4. The experiment in a line: Cell viability at a concentration of 4(6.7) ug/mL (uM). The format is functional, Homo sapiens.
Assay [27] concerns the target Human immunodeficiency virus type 1 reverse transcriptase (Human immunodeficiency virus 1) (UniProt Q72547). The conditions noted are these: 33.4 uM.
Assay [28] relates to MT4. The experiment in a line: Compound was evaluated for inhibitory effect against MT-4 cells of HIV-1 at a concentration of 0.8(1.3) ug/mL (uM). The format is functional, Homo sapiens. The gist of the method:
as §3

Assay [29] addresses Human immunodeficiency virus type 1 reverse transcriptase (Human immunodeficiency virus 1) (UniProt Q72547).
In assay [30] the test system is MT4. The experiment in a line: Compound was evaluated for inhibitory effect against MT-4 cells of HIV-1 at a concentration of 4(6.7) ug/mL (uM). The format is functional, Homo sapiens. The gist of the method:
as §3

Assay [31] has as its system MT4. The assay is described as follows: Compound was evaluated for inhibitory effect against MT-4 cells of HIV-2 at a concentration of 0.8(1.3) ug/mL (uM). The format is functional, Homo sapiens. The gist of the method: as §1
Assay [32] concerns MT4. The experiment in a line: Compound was evaluated for inhibitory effect against MT-4 cells of HIV-2 at a concentration of 20(33.4) ug/mL (uM). The format is functional, Homo sapiens. The gist of the method:
as §1

The test system of assay [33] is MT4. The assay is described as follows: Cell viability at a concentration of 20(33.4) ug/mL (uM). The format is functional, Homo sapiens.
In assay [34] the test system is MT4. The assay is described as follows: Compound was evaluated for inhibitory effect against MT-4 cells of HIV-1 at a concentration of 100(167) ug/mL (uM). The format is functional, Homo sapiens. The procedure, abridged: as §3
Assay [35] has as its system MT4. The assay is described as follows: Compound was evaluated for inhibitory effect against MT-4 cells of HIV-1 at a concentration of 20(33.4) ug/mL (uM). The format is functional, Homo sapiens. The procedure, abridged:
as §3

Converted amounts (≈) assume the structure as drawn.

As to `O=S(=O)([O-])c1cc(NS(=O)(=O)c2ccc(-c3ccc(S(=O)(=O)Nc4cc(S(=O)(=O)[O-])c5cccc(S(=O)(=O)[O-])c5c4)cc3)cc2)cc2c(S(=O)(=O)[O-])cccc12.[Na+].[Na+].[Na+].[Na+]`, the inhibition is 100% in assay [1], 0% in [5], 0% in [12] and 100% in assay [18]. Also, the Inhibition is recorded as 1% in the assay with MT4 [2]; 0% with MT4 [6]; 100% in the assay with MT4 [7]; 94% with MT4 [9]; 8% in the assay with MT4 [10]; 0% in the assay with MT4 [13]. Further, the results for the Inhibition in the assay with MT4 [14] and in the assay on MT4 [19] were 1% and 9%, respectively. In addition, the Cell viability in the assay on MT4 [3] was 1; in the assay on MT4 [4], 0; in the assay on MT4 [11] it was 0; in the assay on MT4 [17] it was 0. For the same compound, the EC50 in the assay on MT4 [8] was 43 µg/mL; with MT4 [15], 42 µg/mL. The same compound had an ID50 in assay [16] of 370 µg/mL. Moreover, the CC50 with MT4 [20] was above 100 µg/mL.

As for `CCCCCCCCCCCCCCCC(=O)Nc1cc(S(=O)(=O)O)cc2cc(S(=O)(=O)O)cc(O)c12`, the Inhibition is 100% with MT4 [21]; 3% in the assay with MT4 [23]; 5% with MT4 [28]; 0% in the assay with MT4 [30]; 6% with MT4 [31]; 12% in the assay on MT4 [32]. In addition, the Inhibition is 100% in the assay on MT4 [34] and 7% in the assay on MT4 [35]. The figures for the inhibition in assay [22] and in [27] were 9% and 4%, respectively. For the same compound, the Cell viability in the assay on MT4 [24] came out at 0; in the assay on MT4 [25] it was 0; in the assay with MT4 [26] it was 0; in the assay with MT4 [33] it was 1. The EC50 was determined as 40 µg/mL (≈ 71.7 µM) with MT4 [8] and 42 µg/mL (≈ 75.3 µM) in the assay with MT4 [15]. This compound also displayed an ID50 in assay [29] of 50 µg/mL (≈ 89.6 µM). Further, in the assay on MT4 [20], the CC50 is above 100 µg/mL.

The term inhibition denotes the drop in the measured response relative to a control, in per cent. As usually defined, the Inhibition is the relative decrease from the control value, in per cent. Lower therefore signals a weak effect.
